Assay results collected from several papers.
Lines come from different studies, so protocols differ.
Target: Carbonic anhydrase 1 (CA1, Homo sapiens, UniProt P00915)
Read-out: enzyme activity
Action: inhibitor

| Structure (SMILES) | test | measurement | result |
| --- | --- | --- | --- |
| O=C(Nc1cccc(Cl)c1)Nc1ccc2c(c1)C=CCP(=O)(O)O2 | stopped-flow | Ki | > 10000 nM |
| CC(C)c1cc2c(c(O)c1O)[C@@]1(C(=O)O)CCCC(C)(C)[C@@H]1CC2 | – | IC50 | 3.1 nM |
| N#C[Se]Cc1cc(=O)oc2cc(O)ccc12 | stopped-flow | Ki | > 100000 nM |
| O=C(Nc1cccc(C(F)(F)F)c1)Nc1ccc2c(c1)C=CCP(=O)(O)O2 | stopped-flow | Ki | > 10000 nM |
| NC(=S)N/N=C1/c2ccccc2[C@@H]2[C@H]1[C@@H](c1ccccc1)[C@H](C(=O)c1ccccc1)[C@H]2c1ccccc1 (racemic) | absorbance | IC50 | 1550 nM |
| COc1ccc(NC(=O)Nc2ccc3c(c2)C=CCP(=O)(O)O3)cc1 | stopped-flow | Ki | > 10000 nM |
| CC(C)c1cc2c(c(O)c1O)[C@@]13CCCC(C)(C)[C@@H]1[C@H](OC3=O)[C@H]2O | – | Ki | 0.12 nM |
| COc1ccc(C(=O)[C@@H]2[C@@H](c3ccc(OC)cc3)[C@@H]3c4ccccc4/C(=N/NC(N)=S)[C@@H]3[C@H]2c2ccc(OC)cc2)cc1 (racemic) | absorbance | IC50 | 1070 nM |
| CC(C)c1cc2c(c(O)c1O)[C@@]13CCCC(C)(C)[C@@H]1C[C@@H]2OC3=O | – | Ki | 2.3 nM |
| NC(=S)N/N=C1/c2ccccc2[C@@H]2[C@H]1[C@@H](c1ccoc1)[C@H](C(=O)c1ccco1)[C@H]2c1ccoc1 | absorbance | IC50 | 434 nM |
| CC(C)c1cc2c(c(O)c1O)[C@@]13CCCC(C)(C)[C@@H]1[C@@H](O)[C@@H]2OC3=O | – | IC50 | 1.63 nM |
| Cc1ccc(C(=O)Nc2ccc3c(c2)C=CCP(=O)(O)O3)cc1 | stopped-flow | Ki | > 10000 nM |
| N#C[Se]CCCCOc1ccc2c(-c3ccccc3)cc(=O)oc2c1 | stopped-flow | Ki | > 100000 nM |
| O=C(Nc1ccc2c(c1)C=CCP(=O)(O)O2)c1ccc([N+](=O)[O-])cc1 | stopped-flow | Ki | > 10000 nM |
| NC(=S)N/N=C1/c2ccccc2[C@@H]2[C@H]1[C@@H](c1cccs1)[C@H](C(=O)c1cccs1)[C@H]2c1cccs1 (racemic) | absorbance | IC50 | 774 nM |
